# Assay outcomes as filed in PubChem BioAssay.
# NadD inh = inhibitors of S. aureus NadD, primary screen, biochemical, colorimetric, uHTS; Nicotinate-nucleotide adenylyltransferase NadD (Staphylococcus aureus N315); purified NadD enzyme, colorimetric absorbance read-out; inhibition, % at 20 µM; 360,000 compounds, 0.78% hits; AID 602399, 2012; in the data active means inhibition above about 26%
# NR2E3 ag-1 = NR2E3 agonists in two-hybrid cells, primary screen, cell-based, luminescence, CHO-S, Gal4-NCOR/VP16-NR2E3. luciferase. inhibition of corepressor binding, % at 3.98 µM. 360,000 compounds, 0.35% hits. AID 602229, 2012;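 active means inhibition above the mean of all tested compounds plus 3 SD, cut at about 70% in these data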;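 further: 0% = DMSO with NR2E3 transfected cells and 100% = cells lacking NR2E3 construct; higher means lower luciferase signal from less NR2E3 corepressor binding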
# Target sequence (Q9Y5X4 whole entry, looked up, the tested form may be a part): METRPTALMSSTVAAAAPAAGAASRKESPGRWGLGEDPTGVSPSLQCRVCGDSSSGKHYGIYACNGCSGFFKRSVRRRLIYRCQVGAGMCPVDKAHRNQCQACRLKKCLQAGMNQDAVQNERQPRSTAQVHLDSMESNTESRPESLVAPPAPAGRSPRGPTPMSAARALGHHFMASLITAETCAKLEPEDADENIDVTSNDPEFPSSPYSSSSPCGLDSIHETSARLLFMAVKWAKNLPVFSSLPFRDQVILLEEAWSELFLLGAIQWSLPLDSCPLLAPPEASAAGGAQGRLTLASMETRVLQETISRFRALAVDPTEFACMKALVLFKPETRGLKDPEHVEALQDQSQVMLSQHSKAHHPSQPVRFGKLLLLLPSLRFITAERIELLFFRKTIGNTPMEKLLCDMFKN
# GalR3 antag = GalR3 antagonists in HEK293 cells, primary screen, cell-based, fluorescence readout; Galanin receptor type 3 (Homo sapiens), O60755; AID 651719, 2012; 360,000 compounds, 0.44% hits; HEK293 GalR3-CNG cAMP membrane potential fluorescence; galR3 body fused to GalR1 C-terminus; inhibition, % at 3 µM;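 active means inhibition above the screen-wide average plus 3 SD, cut at about 13% in these data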;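 further: forskolin and galanin both at EC90 stimulate the cells; cAMP rise reported by CNG channel membrane potential dye signal; 0% = forskolin plus galanin with DMSO and 100% = forskolin alone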
# MsrA act = bovine MsrA enzyme activators, primary screen, biochemical, absorbance, HTS; Methionine sulfoxide reductase A (Bos taurus); purified bovine MsrA, absorbance read-out; activation, % at 10.6 µM; 360,000 compounds, 0.3% hits; in the data active means activation above about 7.5%;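 further: 0% = vehicle and 100% = reference activator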
# NR2E3 ag-2 = inhibitors of NR2E3-RetCOR corepressor binding, primary screen, NR2E3 agonist project, biochemical, TR-FRET, GST-NR2E3, biotin-RetCOR; Photoreceptor-specific nuclear receptor (Homo sapiens), Q9Y5X4; 320,000 compounds, 0.12% hits; 1536-well; inhibition of corepressor binding, % at 4.78 µM;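 active means percent inhibition above the cutoff of mean plus 3 SD of all tested compounds, set per screening campaign, cut at about 20% in these data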;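 further: 0% = DMSO wells and 100% = biotin wells as full block of FRET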
#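 System: GST-tagged NR2E3 plus biotinylated RetCOR corepressor; Buffer or medium: pH 7.5 Tris-based buffer; Probe or stimulus: RetCOR corepressor, biotinylated, 7 nM; Doses: compound at 4.8 µM, single dose; Schedule: 5 h incubation at 4 °C; Technique: time-resolved FRET; Evaluation: percent inhibition of TR-FRET ratio; Replication: one well per compound, singlicate testing.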
# MsrA inhibitor = bovine MsrA enzyme inhibitors, primary screen, biochemical, absorbance, HTS. 360,000 compounds, 0.75% hits. AID 651718, 2012. Methionine sulfoxide reductase A (Bos taurus). purified bovine MsrA, absorbance read-out. inhibition, % at 15.5 µM;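 further: 0% = vehicle wells with enzyme and 100% = reference inhibitor wells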
# MsrA conf = bovine MsrA inhibitors, retest, confirmation, biochemical, absorbance, HTS; shares compounds with MsrA inhibitor; purified bovine MsrA, absorbance read-out; inhibition, % at 15.5 µM; 2,300 compounds, 41% hits;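 further: coupled to thioredoxin reductase with NADPH and selenocystamine and DMSO as substrate; 0% = vehicle only and 100% = full effect of reference inhibitor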
# The depositor's hits bear a star; x = no result shown. Most compounds without a hit are left out; they make up all but 2.5% or so of the library. Unless noted, no stated cut-off is given here; in the data, active means inhibition above about 4.5%; inactive means the rest.
SMILES,NadD inh,NR2E3 ag-1,GalR3 antag,MsrA act,NR2E3 ag-2,MsrA inhibitor,MsrA conf
Oc1ccc(/C=N/NC(=S)N/N=C/c2ccc(O)cc2)cc1,0,-55,-2,4,-2,6.4*,7.2*
Cc1ccccc1OCCC(=O)OCC(=O)NCCc1ccccc1,-2,-10,-1,-3,1,1,x
Clc1ccccc1-c1ccc(/C=N/n2cnnc2)o1,-1,-10,-3,-9,1,5.7*,5.5*
COc1ccc(/C=C/C(=O)NC(=S)NNC(=O)c2cccnc2)cc1,3,-59,-8,-2,-2,6.0*,5.2*
N=c1n(-c2ccccc2)c(O)cc(=O)n1-c1ccccc1,-4,3,1,-1,-2,0,x
CCc1ccc(NC(=O)C2CCCN(S(=O)(=O)c3ccc4c(c3)CC(C)N4C(C)=O)C2)cc1 (stereo not given),1,-58,2,0,6,0,x
COc1ccc(NC(=O)COC(=O)C2CCCCC2)c([N+](=O)[O-])c1,-9,-1,-8,-3,-2,12*,8.1*
CN(C)c1ccc(/C=N/NC(=O)C[n+]2ccccc2)cc1,-5,-23,-5,-4,-4,3,x
COCCCN1C(=O)C(=O)/C(=C(/O)c2ccc(OC)cc2C)C1c1cccnc1 (stereo not given),-1,0,-5,-5,5,4.8*,3
COc1ccc(N=Cc2c(C)[nH][nH]c2=O)cc1,0,-2,0,-5,-4,5.4*,3
O=[N+]([O-])c1ccccc1S(=O)(=O)Nc1ccc(-c2ccc(N3CCCC3)nn2)cc1,25,-41,0,-3,-2,5.0*,2
CC(C)OC(=O)/C(=C/c1ccc2c(c1)c1ccccc1n2C)NC(=O)c1ccccc1,14,-50,-10,-13,-1,4.8*,3
COc1cccc(-c2c(C(=O)N/N=C/c3ccco3)nnn2-c2nonc2N)c1,3,-33,-9,-6,3,4.9*,1
Cc1cc(/C=C(\C#N)C(=O)O)c(C)n1CC(C)C,-1,-9,-4,-3,0,7.2*,3
CCOc1cc(S(=O)(=O)NC2CC2)c(OCC)cc1-n1cnnn1,3,-20,-5,-2,-1,25*,23*
Cc1ccc(C)c(C(=O)COC(=O)c2cc(S(=O)(=O)N3CCOCC3)ccc2F)c1,-11,-13,-5,-2,x,2,x
O=C1CCC/C1=C/Nc1ccc(Cl)cc1,-1,-9,-7,-3,0,6.0*,5
COc1ccc(-c2c3c(=O)n(C)c(=O)n(C)c3cn2-c2ccccc2O)cc1,-6,-29,0,-5,-1,1,x
Cc1ccnc(Sc2ccc([N+](=O)[O-])cc2[N+](=O)[O-])n1,-3,-16,-2,4,1,2,x
CSc1ccc(/C=C(/NC(=O)c2ccco2)C(=O)NCc2ccco2)cc1,-2,10,-3,-8,x,6.3*,3
CC(C)(C)NC(=O)NC(=O)C[n+]1ccc(Cc2ccc([N+](=O)[O-])cc2)cc1,-11,-1,-7,3,-2,12*,1
O=C(O)CC/C(=N\Nc1ccccc1[N+](=O)[O-])c1cccs1,1,-39,x,-3,-4,x,x
C[C@@H]1CNC(=O)c2c(C(=O)NCC(=O)OC(C)(C)C)ncn21,2,1,-5,-1,x,-1,x
CCN(CCC#N)c1ccc(/C=N/Nc2nc(C)cc(=O)[nH]2)c(C)c1,-3,-31,-4,-7,-1,6.0*,4.7*
COc1ccc(C2C(C(C)=O)=C(C)Nc3ncnn32)cc1OC (stereo not given),6,7,-4,-2,-3,2,x
SMILES,NadD inh,NR2E3 ag-1,GalR3 antag,MsrA act,NR2E3 ag-2,MsrA inhibitor,MsrA conf
Cc1cccc(-c2ccc(C=Nc3c(C)n(C)n(-c4ccccc4)c3=O)o2)c1,-3,-21,-1,-6,-1,2,x
CCCn1c(C)cc(C(=O)COc2ccc(C)nc2[N+](=O)[O-])c1C,-2,15,-3,-5,-1,1,x
COc1ccc2cc3cc(C(=O)NCc4cccnc4)oc3nc2c1,1,3,-5,-6,4,5.6*,4
O=C(N/N=C/C(Cl)=C/c1ccccc1)c1ccccn1,-6,-104,1,-9,1,4,x
O=C(NC(=S)NCc1ccccc1)c1ccccc1F,-3,6,-1,-12,-5,1,x
Cc1noc(C)c1COc1ccccc1C(=O)NCCc1ccc(Cl)cc1,-7,-29,-4,-4,2,-2,x
O=C(O)c1ccccc1C(=O)NCc1c(Cl)cccc1Sc1ccc(Cl)cc1,-3,-5,-10,-5,5,0,x
Cc1occc1-c1nnc(-c2cc([N+](=O)[O-])cc([N+](=O)[O-])c2)o1,0,-35,-2,-3,1,7.7*,1
COc1cc(/C=N\NC(=O)c2sc(N)nc2C)cc(OC)c1OC,-4,1,0,-7,1,7.0*,5.2*
COc1ccc(/C=N/Nc2cn[nH]c(=O)c2Cl)cc1,2,-67,-4,-8,4,5.4*,5.9*
CCN(CC)CCN1C(=O)c2oc3ccccc3c(=O)c2C1c1ccc(F)cc1 (stereo not given),-8,-11,-3,-2,1,-1,x
Cc1cc(Br)cn2c(Cc3cccc(Cl)c3)c(-c3cccc(Cl)c3)nc12,17,-18,-4,-7,x,3,x
CCCOc1ccc(-c2csc(N)n2)cc1[N+](=O)[O-],-2,-69,-7,0,0,0,x
Cc1nc2c(o1)C(=O)c1ccccc1C2=Nc1ccccc1,-4,-20,-4,-2,x,8.9*,15*
CN1C2C=C3C(C#N)=C(N)C(C#N)(C#N)C(c4ccc(Br)cc4)C3C1CC2 (stereo not given),-2,-47,-3,0,3,1,x
COc1ccc2cc(-c3nc4ccccc4n3C)c(=O)oc2c1,-4,-119,-2,-5,5,4.9*,2
CN(CC(=O)Nc1ccc(F)cc1)C(=O)COC(=O)C1CCN(c2ccc(C(F)(F)F)cn2)CC1,-6,-2,-5,-3,-3,1,x
CC(=O)COc1cc(C)cc2oc(=O)cc(-c3ccccc3)c12,2,10,-2,-1,-2,1,x
